Sampled rows, rich in hits. Any-hit rate of the full collection: about 3.5%.
FLuc inh counter: firefly luciferase enzyme inhibitors, primary screen, artefact control for luciferase-based inhibitor screens, biochemical, luminescence, ATPLite. Luciferin 4-monooxygenase (Photinus pyralis), P08659. inhibition, % at 10 µM. actives 1.5% (n = 200,000). 10 min;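 active = inhibition above about 50% when tested at 10 µM, limit read from the data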
Target sequence (P08659 whole entry, looked up): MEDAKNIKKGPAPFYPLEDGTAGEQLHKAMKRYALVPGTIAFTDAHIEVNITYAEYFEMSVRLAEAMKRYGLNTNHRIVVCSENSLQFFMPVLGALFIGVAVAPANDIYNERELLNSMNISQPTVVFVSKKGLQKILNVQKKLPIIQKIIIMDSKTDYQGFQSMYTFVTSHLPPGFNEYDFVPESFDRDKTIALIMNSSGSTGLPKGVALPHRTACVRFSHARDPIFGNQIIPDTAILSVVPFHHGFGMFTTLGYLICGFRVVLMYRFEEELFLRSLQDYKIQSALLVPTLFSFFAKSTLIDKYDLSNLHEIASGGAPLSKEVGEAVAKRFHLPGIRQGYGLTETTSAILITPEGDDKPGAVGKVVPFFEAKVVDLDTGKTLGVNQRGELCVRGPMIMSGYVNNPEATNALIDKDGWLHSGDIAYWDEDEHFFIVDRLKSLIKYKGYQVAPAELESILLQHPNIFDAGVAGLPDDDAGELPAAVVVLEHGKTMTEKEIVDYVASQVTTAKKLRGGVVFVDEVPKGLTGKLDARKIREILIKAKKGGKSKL
APP 5'UTR act: activators of APP 5'UTR luciferase reporter, primary screen, SH-SY5Y cells; SH-SY5Y APP 5'UTR luciferase reporter, luminescence; zero percent = DMSO vehicle wells; activation, % at 2 µM; actives 1% (n = 190,000); AID 1276, 2008;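 active = activation above a set limit, based on mean plus 3 SD of controls, cut at about 140% in these data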
Pf gamet viab: late stage P. falciparum gametocyte viability inhibitors, primary screen, ATP luminescence, HTS; P. falciparum stage V gametocytes, 24 h; inhibition, % at 10.9 µM; actives 0.065% (n = 150,000); AID 743093, 2013;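 active = inhibition above the mean plus 3 SD of compounds within the control limits, set per campaign, cut at about 38% in these data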;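 note: 0% = DMSO wells and 100% = medium only without gametocytes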
FLuc act counter: FLuc activators, initial screening, artefact control for FLuc-dependent activation tests, biochemical, ATPlite luminescence. Luciferin 4-monooxygenase (Photinus pyralis), P08659. ATPlite luciferase biochemical, 10 min; 0 = ATP-free wells, 1 = DMSO control. activation factor at 10 µM. 200,000 tested, under 10 active;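 active = luciferase activation factor, scaled between plate controls, of at least 2 with compound at 10 µM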
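Assay system: Luciferase/luciferin detection reagent, cell-free biochemical luciferase assay / Read-out: luciferase activation / Benchmarks: No-ATP low control, compound-free enzyme-plus-ATP high control / Medium: PBS buffer for ATP / Detection: luminescence measurement of luciferase light output / Schedule: 10 min at ambient temperature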
STAT1 activator: STAT1 signaling activators, primary screen, cell-based, HTS, luciferase reporter | NIH 3T3 STAT1-luciferase reporter, IFN-gamma, luminescence; 100% = IFN-gamma alone, no compound | activation (% of control), % at 5.5 µM | actives 2.6% (n = 200,000) | AID 932, 2007;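 active = activation above the screen-wide mean activation plus 3 SD, cut at about 130% in these data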;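 note: raw ratio to IFN-gamma control signal so 100% means no change and 0% no light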
NF-kB expr up: activators of NF-kB expression in neurons, primary screen, cell-based, HTS. human neuronal cells, NF-kB reporter expression; active compounds read high. fold change at 12.5 µM. actives 1.6% (n = 190,000); in the data active = fold change above about 3.3
An asterisk follows results filed as active; . = not tested or not shown.

SMILES	FLuc inh counter	APP 5'UTR act	Pf gamet viab	FLuc act counter	STAT1 activator	NF-kB expr up
Cc1ccc2nsnc2c1NS(=O)(=O)c1c(C)ccc2nsnc12	-4	11	0	1	102	1.1
O=C(Nc1nnc(Cc2ccccc2)s1)c1ccco1	14	15	.	0.9	118	1.6
O=C(NCc1ccccc1)c1ccc(OC2CSC2)cc1	3	13	.	1	106	1.1
O=C1C(=Cc2cccs2)C(=O)c2ccccc21	53*	3	14	0.5	105	1.2
CC(C)(C)NC(=O)NC(=O)COc1ccccc1C#N	37	187*	.	0.6	140*	2.1
CCOc1ccc(-c2nc(CCl)cs2)cc1	70*	48	12	0.3	116	3.8*
CCC(C)C(NC(=O)[C@@H](NC(=O)c1ccccc1F)C(C)C)C(=O)OC (some centres not stated)	-11	6	.	1.1	101	1.1
O=C(NC(=S)Nc1ccc(Cl)cn1)c1cccs1	68*	186*	.	0.3	194*	4*
COc1ccc(CC(=O)Nc2cccc(C(=O)Nc3cccc(C)c3)c2)cc1	2	2	.	1	99	1.4
Cc1occc1C(=O)N/N=C/c1c[nH]c2ccccc12	16	143*	.	0.8	132*	3
N/C(=N\OC(=O)/C=C/c1ccccc1)c1ccccc1	85*	136*	.	0.1	138*	5.9*
Nc1[nH]c(N=NC(=O)c2ccc(F)cc2)c2ccccc12	55*	59	-1	0.4	107	1.3
O=C(N/C=C/n1cnc2cc(C(F)(F)F)ccc21)c1ccccc1F	-7	7	-10	1.1	99	1.3
O=C(Nc1cccc(Br)c1)c1ccc(OC2CSC2)cc1	58*	149*	.	0.4	128	3
N#Cc1cccnc1Nc1ccc(Cl)cc1	-9	1	-2	1.1	101	1.1
COc1ccc(-c2nc(C#N)c(NCc3ccco3)o2)cc1	8	70	12	0.9	106	3.6*
O=C(COC(=O)c1cccs1)Nc1nc(-c2ccccc2)cs1	-2	-5	10	1	100	1.2
CCCc1ccc(-c2cc(C(=O)NC3=NCCS3)c3ccccc3n2)cc1	85*	104	0	0.2	114	2.9
N#C/C(=N\Nc1cccc2ccccc12)c1nnc2n1CCCCC2	6	-8	24	0.9	99	1
Cc1cc(/C=C2/NC(=O)N(c3ccccc3)C2=O)c(C)n1C(C)C	26	62	-4	0.7	129*	1.3
CC(=O)c1c(C)[nH]c(C(=O)OCc2ccccc2)c1C	3	50	-24	1	142*	2.2
O=C(/C=C/c1cc([N+](=O)[O-])ccc1OC(F)F)Nc1cccc(OC(F)F)c1	-5	-3	8	1.1	99	1
Cc1ccc2c(c1)sc[n+]2Cc1ccccc1	10	28	.	0.9	135*	2.1
CCCC1(C(=O)OC)NC(c2ccc(OC)cc2OC)C2C(=O)N(c3cccc(C(C)=O)c3)C(=O)C21 (configuration not stated)	.	.	7	.	.	.
CN(C)c1ccc(NC(=O)/C=C/c2ccccc2Cl)cc1	64*	111	16	0.4	149*	1.9
SMILES	FLuc inh counter	APP 5'UTR act	Pf gamet viab	FLuc act counter	STAT1 activator	NF-kB expr up
O=C(CN1CCN(Cc2ccccc2)CC1)N/N=C/c1cccnc1	.	.	6	.	.	.
O=C(Nc1cccc(-c2nc3cc(Cl)ccc3o2)c1)C1CCCO1 (configuration not stated)	3	.	.	1	130*	3.4*
Cc1ccc(NC(=O)c2cc(-c3ccco3)on2)cc1C	16	8	6	0.8	132*	2.6
Cc1ccc(CN=c2c([N+](=O)[O-])nn(-c3ccc(Cl)cc3)n2O)cc1	4	11	-1	1	140*	1.2
O=C1NC(=O)/C(=C/c2ccccn2)S1	.	.	-1	.	.	.
CCC1CCCCN1CCCNC(=O)c1cc2c(=O)[nH]c3ccccc3c2n1C (configuration not stated)	-8	-4	-31	1.1	103	.
CCOC(=O)C1(CCOC)CCN(C/C=C/c2ccccc2OC)CC1	.	.	-5	.	.	.
CCOC(=O)C=C(C(=O)OCC)C(=O)OCC	-8	-1	21	1.1	101	1
